Measured values taken from ChEMBL document CHEMBL1124528, “Tetrahydrothiadiazoloisoquinolines: synthesis and inhibition of phenylethanolamine-N-methyltransferase” (J Med Chem, 1989).

What was measured:
[1] = system: Phenylethanolamine N-methyltransferase (rabbit); experiment: Ability to inhibit rabbit adrenal phenylethanolamine N-methyl-transferase norepinephrine to epinephrine (E13), in vitro, at 10 e-6 M; settings: Oryctolagus cuniculus
[2] = system: Rattus norvegicus; experiment: Ability to inhibit [3H]epinephrine biosynthesis was determined in the adrenal medulla of rats by administering 3 mg/kg of compound orally.; assay type: functional; settings: po
[3] = system: Mus musculus; experiment: Maximum inactive dose that causes decrease in endogenous adrenal epinephrine/norepinephrine ratio, when administered perorally in mice
[4] = system: Mus musculus; experiment: Minimum active dose that causes decrease in endogenous epinephrine/norepinephrine ratio, when administered perorally in mice; assay type: functional
Procedure, shortened: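 Mice given compound orally, b.i.d., as chronic dosing, then adrenal gland E and NE content measured to give the E/NE ratio. Minimum active dose is the lowest dose giving p < 0.05 vs control by Student's t test.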

[5] = system: Phenylethanolamine N-methyltransferase (rabbit); experiment: Ability to inhibit rabbit adrenal PNMT norepinephrine to epinephrine (E13), in vitro, at 10 e-4 M compound concentration.; settings: Oryctolagus cuniculus
[6] = system: Phenylethanolamine N-methyltransferase (rabbit); experiment: Ability to inhibit rabbit adrenal PNMT norepinephrine to epinephrine (E13), in vitro, at 10 e-6 M; settings: Oryctolagus cuniculus
[7] = system: Mus musculus; experiment: Minimum active dose that causes decrease in endogenous adrenal epinephrine/norepinephrine ratio, when administered perorally in mice; assay type: functional
Procedure, shortened: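 Mice dosed orally b.i.d. (chronic administration), then adrenal E and NE content measured and the decrease in E/NE ratio determined. Minimum active dose is the lowest dose significant at p < 0.05 versus control by Student's t test.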

| Compound | inhibition [1] | inhibition [5] | inhibition [6] | other results |
| --- | --- | --- | --- | --- |
| c1nc2ccc3c(c2s1)CNCC3 | 24% |  |  |  |
| c1cc2nnsc2c2c1CCNC2 | 91% |  |  |  |
| c1ccc2c3c(ccc2c1)CCNC3 | 14% |  |  |  |
| Cl.Clc1ccc2c(c1Cl)CNCC2 |  |  |  | inhibition in vivo at 3 mg/kg [2]: 50%; MID [3]: 2.5 mg/kg; MAD [4]: 5 mg/kg |
| Nc1nc2ccc3c(c2s1)CNCC3 |  | 41% | 15% |  |
| c1nc2c3c(ccc2[nH]1)CCNC3 | 0% |  |  |  |
| Oc1nc2c3c(ccc2[nH]1)CCNC3 |  | 4% | 1% |  |
| Oc1nc2c3c(ccc2s1)CCNC3 |  | 37% | 3% |  |
| c1cc2[nH]nnc2c2c1CCNC2 | 20% |  |  |  |
| Cl.c1cc2snnc2c2c1CCNC2 |  |  |  | inhibition in vivo at 3 mg/kg [2]: 87%; MAD [7]: 12.5 mg/kg; MID [3]: 6.25 mg/kg |
| Clc1cc2snnc2c2c1CCNC2 |  | 98% | 51% |  |
